Compound activity deposited in PubChem BioAssay by several laboratories.
UBC13 inh = blocks human UBC13 polyubiquitin chain formation | TR-FRET | P61088 | inhibition, % at 20 µM | hit rate 0.47% among 330,000; in the data active = inhibition above about 45%, passing the limit was not always enough
Target sequence (P61088 whole entry, looked up): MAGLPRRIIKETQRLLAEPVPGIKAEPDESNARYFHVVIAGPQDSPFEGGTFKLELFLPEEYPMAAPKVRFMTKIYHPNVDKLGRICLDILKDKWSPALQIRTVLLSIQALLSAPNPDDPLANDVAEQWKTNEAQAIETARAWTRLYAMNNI
UBC9 SUMO inh = inhibitors of human SUMOylation (UBC9); P63279; AID 2006; hit rate 0.36% among 290,000; HTRF SUMOylation assay, SAE1/SAE2 + UBC9, in vitro; inhibition, % at 35 µM; in the data active = inhibition above about 50%, passing the limit was not always enough
Target sequence (P63279 whole entry, looked up): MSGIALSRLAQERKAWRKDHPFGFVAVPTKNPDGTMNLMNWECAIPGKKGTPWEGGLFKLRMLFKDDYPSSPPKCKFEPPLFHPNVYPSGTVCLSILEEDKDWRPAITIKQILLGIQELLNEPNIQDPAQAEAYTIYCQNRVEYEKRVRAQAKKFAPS
Rin1-Abl PPI inh = blocks binding of human Rin1 to Abl; P00519+Q13671; TR-FRET Rin1/Abl binding, biochemical; inhibition, % at 7.35 µM; hit rate 0.4% among 360,000; AID 588664; in the data active = inhibition above about 5%, passing the limit was not always enough
PREPL inhibitor = human PREPL enzyme inhibition. recombinant PREPL, fluorescence polarization activity-based probe. inhibition, % at 5.96 µM. hit rate 0.68% among 320,000; in the data active = inhibition above about 43%;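 also: 0% = enzyme with DMSO and 100% = wells lacking enzyme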
RBBP9 inhibitor = human RBBP9 hydrolase inhibition. O75884. recombinant RBBP9, FP-Rh probe fluorescence polarization. inhibition, % at 7.94 µM. hit rate 0.2% among 220,000;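 active = inhibition above the campaign mean of all tested compounds plus 3 SD, cut at about 14% in these data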;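 also: plate controls were DMSO wells with RBBP9 for no effect and wells lacking RBBP9 protein for full effect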
Target sequence (O75884 whole entry, looked up): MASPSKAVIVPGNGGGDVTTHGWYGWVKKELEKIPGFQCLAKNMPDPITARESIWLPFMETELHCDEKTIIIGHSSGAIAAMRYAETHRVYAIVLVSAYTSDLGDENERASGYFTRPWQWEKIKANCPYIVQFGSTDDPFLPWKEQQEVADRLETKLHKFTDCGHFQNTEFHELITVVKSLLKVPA
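Test system: recombinant human RBBP9. Quantity: 2.5 µM RBBP9 dispensing solution, before mixing. Detection: FP readout at 525/598 nm. Reagent: Serine-hydrolase probe FP-Rh, 375 nM pre-mixing. Measure: % inhibition. Control set: DMSO-treated enzyme wells and wells lacking RBBP9. Buffer or medium: Tris-NaCl-Pluronic buffer, pH 8.0. Times: preincubation 30 min plus labeling 45 min at 25 °C.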
ALR inh = blocks human ALR sulfhydryl oxidase activity | P55789 | purified ALR, DTT oxidation, H2O2 HRP-luminol luminescence | inhibition, % (test concentration not listed) | hit rate 3.8% among 290,000 | AID 485317;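 active = mean replicate inhibition above about 79%, with every replicate also reaching it, limit read from the data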
* marks the source's active call; other numbers are inactive results. Hits are enriched below; roughly 4.3% of the tested compounds scored in any of these assays.

O=C1CSC(c2cccnc2)N1c1ccccc1 (stereo unspecified) was read as UBC13 inh -2.4, UBC9 SUMO inh 5.2, Rin1-Abl PPI inh 4.6, PREPL inhibitor -0.3, RBBP9 inhibitor -7.2 and ALR inh 96.2*.
Screening CCc1ccccc1NC(=O)CNC(=O)c1ccc(-n2cncn2)c([N+](=O)[O-])c1 returned UBC13 inh -7.0, Rin1-Abl PPI inh -2.2, PREPL inhibitor -1.9 and ALR inh -10.7.
For CCOc1ccc(NC(=O)C(C)N2C(=O)c3ccccc3S2(=O)=O)cc1 (stereo unspecified) the results were UBC13 inh -0.5, Rin1-Abl PPI inh -0.5, PREPL inhibitor -0.6 and ALR inh -2.6.
`O=C(O)C1C(c2ccccc2)C(C(=O)N2CCOCC2)C1c1ccccc1` (stereo unspecified) gave UBC13 inh -2.5, UBC9 SUMO inh -1.3, Rin1-Abl PPI inh -0.8, PREPL inhibitor 9.6, RBBP9 inhibitor -10.2 and ALR inh -0.3.
`Cc1ccc(S(C)(=O)=O)cc1C(=O)OCC(=O)N1CCCC1=O` gave UBC13 inh -3.8 and Rin1-Abl PPI inh 2.8.
Screening COc1ccc(NC(=O)Nc2ccc3c(c2)C(=O)N([C@@H](C)CO)C[C@@H](C)[C@@H](CN(C)S(=O)(=O)c2cccs2)O3)cc1 returned UBC13 inh -2.7, Rin1-Abl PPI inh 5.9, PREPL inhibitor 32.3 and ALR inh 0.9.
CC(=O)Oc1ccc2c(=O)c(Oc3ccccc3)c(C)oc2c1OC(C)=O was read as UBC13 inh 14.0, UBC9 SUMO inh -11.6, Rin1-Abl PPI inh 2.0, PREPL inhibitor -21.2, RBBP9 inhibitor -15.3 and ALR inh 99.5*.
`CC(C)C1C(C#N)=C(N)Oc2n[nH]c(-c3cccs3)c21` (stereo unspecified) gave UBC13 inh 4.5, UBC9 SUMO inh -8.8, Rin1-Abl PPI inh -0.2, PREPL inhibitor -4.1, RBBP9 inhibitor -9.4 and ALR inh 82.2*.
`COc1ccccc1NS(=O)(=O)c1cccc(C(=O)N/N=C2\CC(=O)CC(C)(C)C2)c1` gave UBC13 inh 1.0, UBC9 SUMO inh -4.1, Rin1-Abl PPI inh 1.4, PREPL inhibitor 5.5, RBBP9 inhibitor -3.7 and ALR inh 92.5*.
Screening Cc1ccc([N+](=O)[O-])cc1-c1[nH]c(-c2ccc(O)c(O)c2)nc1-c1ccccc1 returned UBC13 inh -6.0, UBC9 SUMO inh -6.5, Rin1-Abl PPI inh -2.5, PREPL inhibitor 16.1, RBBP9 inhibitor -15.3 and ALR inh 96.7*.
For CN(C)C(=O)/C(C#N)=C\c1cc(Br)c(Sc2ccc(Cl)cc2)o1 the results were UBC9 SUMO inh -17.8, Rin1-Abl PPI inh 1.3, PREPL inhibitor 6.8, RBBP9 inhibitor -4.1 and ALR inh 93.3*.
`CC(C)c1ccc2oc(-c3ccc(N)cc3)nc2c1` gave UBC13 inh -2.9, UBC9 SUMO inh 11.0, Rin1-Abl PPI inh -3.0, PREPL inhibitor 22.0, RBBP9 inhibitor -3.7 and ALR inh 16.4.
`Cc1[nH]n2c(=O)c3c(nc2c1-c1ccc(Cl)cc1)CCC3` gave UBC13 inh -2.9, UBC9 SUMO inh 4.7, Rin1-Abl PPI inh 3.0, PREPL inhibitor 16.8, RBBP9 inhibitor -7.1 and ALR inh 25.8.
Cc1ccc(Nc2nc(N)nc(CCl)n2)c(C)c1 was read as UBC13 inh -0.3, UBC9 SUMO inh 8.1, Rin1-Abl PPI inh -2.2, PREPL inhibitor -5.7, RBBP9 inhibitor -14.3 and ALR inh 13.7.
Screening O=C1CS/C(=N/N=C2CCCC2)N1 returned UBC13 inh -14.3, UBC9 SUMO inh -17.7, Rin1-Abl PPI inh 6.6, PREPL inhibitor 4.3, RBBP9 inhibitor -9.4 and ALR inh 1.2.
For Cc1cc(OC(=O)CNC(=O)OC(C)(C)C)c2c(C)cc(=O)oc2c1 the results were UBC13 inh -1.2, UBC9 SUMO inh 13.8, Rin1-Abl PPI inh -3.6, PREPL inhibitor 6.0, RBBP9 inhibitor -3.1 and ALR inh 90.8*.
For CCC(=O)NCc1csc(-c2cccs2)n1 the results were UBC13 inh 0.9, UBC9 SUMO inh 19.1, Rin1-Abl PPI inh 0.9, PREPL inhibitor 0.7, RBBP9 inhibitor -8.3 and ALR inh 94.2*.
For COc1ccc(C(=O)C(C)OC(=O)c2nc3nccc(C)n3n2)cc1 (stereo unspecified) the results were UBC13 inh -2.6, Rin1-Abl PPI inh 5.3, PREPL inhibitor 1.9 and ALR inh 0.2.
Screening CCc1ccc(NC(=O)CSc2nc(=O)n(CCCN(C)C)c3c2CCC3)cc1 returned UBC13 inh 3.8, Rin1-Abl PPI inh -0.3, PREPL inhibitor 12.0 and ALR inh 96.8*.
For COc1ccc(C(c2c(C)[nH]n(C(N)=S)c2=O)C(C#N)C#N)cc1 (stereo unspecified) the results were UBC13 inh -27.0, UBC9 SUMO inh 15.7, Rin1-Abl PPI inh 2.0, PREPL inhibitor -0.3, RBBP9 inhibitor -9.5 and ALR inh 74.7.
For COc1ccc(C(=O)COC(=O)CSCc2c(C)noc2C)cc1OC the results were UBC13 inh -18.3, UBC9 SUMO inh 9.9, Rin1-Abl PPI inh -2.4, PREPL inhibitor 9.4, RBBP9 inhibitor -13.2 and ALR inh 97.7*.
Screening CC(C)c1ccc(NC2CCCN(C(=O)c3cccc(N4CCNC4=O)c3)C2)cc1 (stereo unspecified) returned UBC13 inh -13.2, UBC9 SUMO inh 11.5, Rin1-Abl PPI inh 6.6, PREPL inhibitor 19.8 and ALR inh 94.8*.
CS(=O)(=O)c1sc2nc(-c3cccs3)cc(-c3ccccc3)c2c1N was read as UBC13 inh -31.0, UBC9 SUMO inh 30.3, Rin1-Abl PPI inh -4.1, PREPL inhibitor 4.0, RBBP9 inhibitor -9.4 and ALR inh 3.2.
Screening CC1=NOC(=O)/C1=C/c1ccc(O)c(Cl)c1 returned UBC13 inh -152.0, UBC9 SUMO inh 16.4, Rin1-Abl PPI inh 1.6 and PREPL inhibitor 5.5.
For Cc1cc(Nc2n[nH]c(N)c2C#N)ccc1F the results were UBC13 inh 7.5, UBC9 SUMO inh -8.4, Rin1-Abl PPI inh -6.1, PREPL inhibitor 4.5, RBBP9 inhibitor 2.7 and ALR inh 95.0*.
COc1ccc(-c2nc(CN3CCC(C(=O)NCC4CCCO4)CC3)c(C)o2)cc1OC (stereo unspecified) was read as UBC13 inh 2.1, UBC9 SUMO inh 9.3, Rin1-Abl PPI inh -3.4, PREPL inhibitor 1.3 and ALR inh -9.9.
`CCOc1ccc(CSC(CC(=O)O)C(=O)O)cc1` (stereo unspecified) gave UBC13 inh -4.7, UBC9 SUMO inh 22.0, Rin1-Abl PPI inh 2.2, PREPL inhibitor -0.1, RBBP9 inhibitor 1.2 and ALR inh 98.1*.
